“Also recorded” adds a separate entry of the source.
Assays:
SmTGR [1] = biological target: T1, SmTGR (Schistosoma mansoni, UniProt Q962Y6); assay: SmTGR enzymatic assay; type: biochemical
T1 sequence (Q962Y6 1-598): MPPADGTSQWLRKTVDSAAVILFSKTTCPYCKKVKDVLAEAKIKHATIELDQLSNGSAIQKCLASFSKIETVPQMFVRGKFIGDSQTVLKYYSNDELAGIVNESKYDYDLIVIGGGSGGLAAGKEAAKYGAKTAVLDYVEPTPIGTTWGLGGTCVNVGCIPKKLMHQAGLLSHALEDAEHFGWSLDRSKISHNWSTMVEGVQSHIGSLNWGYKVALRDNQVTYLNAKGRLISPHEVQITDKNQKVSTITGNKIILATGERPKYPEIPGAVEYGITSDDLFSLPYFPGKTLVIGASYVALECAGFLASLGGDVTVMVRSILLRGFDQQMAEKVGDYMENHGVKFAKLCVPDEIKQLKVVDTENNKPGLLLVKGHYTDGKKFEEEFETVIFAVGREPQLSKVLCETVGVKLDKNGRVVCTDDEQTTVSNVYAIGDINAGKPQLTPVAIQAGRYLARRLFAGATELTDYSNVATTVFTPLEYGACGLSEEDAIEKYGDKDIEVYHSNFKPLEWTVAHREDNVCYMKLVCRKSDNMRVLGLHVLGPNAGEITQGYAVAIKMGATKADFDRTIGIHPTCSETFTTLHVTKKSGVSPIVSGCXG

schistosomula = assay: Schistosomicidal activity against ex vivo schistosomula; parameters: species or system Schistosoma mansoni
Outline: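 Schistosomula were made by mechanical transformation of cercariae from infected Biomphalaria glabrata, then isolated on a Percoll gradient. They were cultured for 24 hr in M-199 with 10% fetal calf serum before test compound was added. Untreated larvae served as controls. Survival was followed by daily observation, and larvae without movement were scored dead.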

Mammalian TrxR [2] = assay: Mammalian TrxR inhibition; type: biochemical; details: in words
adult worms = assay: Schistosomicidal activity against ex vivo adult worms; parameters: species or system Schistosoma mansoni
Outline: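 Adult Schistosoma mansoni were perfused from mice seven weeks after infection. They were cultured for 24 hr in RPMI with 10% fetal calf serum, 10 mM glutamine and 1X penicillin/streptomycin before test compound was added. Untreated worms served as controls. Worms were checked daily and scored dead when no movement was seen.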

hGR = biological target: T2, hGR (Homo sapiens, UniProt P00390); assay: Activity against human glutathione reductase; type: biochemical; details: results not shown
T2 sequence (P00390 44-522): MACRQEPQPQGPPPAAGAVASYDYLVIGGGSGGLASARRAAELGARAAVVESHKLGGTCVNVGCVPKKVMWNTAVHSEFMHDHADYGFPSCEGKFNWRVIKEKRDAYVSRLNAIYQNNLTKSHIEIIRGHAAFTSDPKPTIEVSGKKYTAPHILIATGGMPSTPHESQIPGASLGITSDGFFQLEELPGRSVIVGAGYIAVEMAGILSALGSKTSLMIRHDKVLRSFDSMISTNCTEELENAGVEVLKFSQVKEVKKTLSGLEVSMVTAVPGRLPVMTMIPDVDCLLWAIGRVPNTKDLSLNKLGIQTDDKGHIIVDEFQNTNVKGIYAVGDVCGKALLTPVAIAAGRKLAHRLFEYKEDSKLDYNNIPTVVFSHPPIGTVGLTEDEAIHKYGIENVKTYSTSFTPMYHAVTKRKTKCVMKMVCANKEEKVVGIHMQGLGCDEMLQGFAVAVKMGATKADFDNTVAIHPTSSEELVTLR

SmTGR [3] = biological target: T1, SmTGR; assay: Steady state experiments varying NADPH at saturating DTNB; type: biochemical
Mammalian TrxR [4] = details: ref Bioassays AID 588453 and AID 588456, cited from earlier work
[5] = test system: TGR activity in treated worms; assay: Inhibition of TGR in treated ex vivo worms; parameters: species or system Schistosoma mansoni; details: adult worms cultured with 50 μM compound, versus DMSO-treated worms
[6] = Behaviour of compound in worm culture medium; type: physicochemical

O=C(O)c1ccc2ccccc2c1 [CID: 7123, 2-Naphthoic acid]
IC50 (SmTGR [1]): 1100 µM

O=C(O)c1ccc2ncccc2n1 [CID: 12426408, 1,5-Naphthyridine-2-carboxylic acid]
IC50 (SmTGR [1]): 2600 µM

O=C(O)c1ccc(CN2CCN(CCO)CC2)nc1 [CID: 80159879, 6-((4-(2-Hydroxyethyl)piperazin-1-yl)methyl)nicotinic acid]
IC50 (SmTGR [1]): 4400 µM

O=C(O)c1ccc2cccnc2n1 [Compound 1, 1,8-naphthyridine-2-carboxylate]
Schistosomula killed (schistosomula; 10 μM, in five days): 0% | Schistosomula killed (schistosomula; 50 μM, in five days): 11% | Selectivity for SmTGR over hTrxR (Mammalian TrxR [2]): high selectivity | Adult worms killed (adult worms; 10 μM, in five days): 0% | Adult worms killed (adult worms; 50 μM, in five days): 13% | Activity against hGR (hGR): no detectable activity | Inhibition mechanism versus NADPH (SmTGR [3]; NADPH 0.01 to 1 mM, DTNB 3 mM): mixed competitive inhibition mechanism | KIS, binding of inhibitor to NADPH-bound enzyme (estimated) (SmTGR [3]; at 3 mM DTNB): 4.8 mM | Inhibition of mammalian hTrxR (in words) (Mammalian TrxR [4]): does not inhibit; also recorded: undetectable inhibition | Mammalian TrxR IC50 (Mammalian TrxR [4]): Inactive

OCCN1CCN(CCO)CC1 [Compound 2, 1,4-bis(2-hydroxyethyl)piperazine]
SmTGR IC50 (SmTGR [1]; 6-His-tagged SmTGRwt 20 nM, 10 min preincubation with NADPH 100 μM, DTNB 3 mM): inactive

NCCCCN1CCN(CCO)CC1 [Compound 3, 2-[4-(4-aminobutyl)piperazin-1-yl]ethanol]
IC50 (SmTGR [1]): > 10000 µM

O=S(=O)(O)CCN1CCN(CCO)CC1 [Compound 4, 4-(2-Hydroxyethyl)-1-piperazineethanesulfonic acid]
IC50 (SmTGR [1]): 3300 µM

OCCN1CCN(Cc2cc(Cl)c3cccnc3c2O)CC1 [Compound 5, 5-chloro-7-((4-(2-hydroxyethyl)piperazin-1-yl)methyl)quinolin-8-ol]
IC50 (SmTGR [1]): 120 µM | Schistosomula killed (schistosomula; 10 μM, in five days): 80% | Schistosomula killed (schistosomula; 50 μM, in 24 hr): killed all schistosomula | Selectivity for SmTGR over hTrxR (Mammalian TrxR [2]): high selectivity | Adult worms killed (adult worms; 10 μM, in five days): 27% | Adult worms killed (adult worms; 50 μM, in five days): 88% | Inhibition of mammalian hTrxR (in words) (Mammalian TrxR [4]): undetectable inhibition | Mammalian TrxR IC50 (Mammalian TrxR [4]): Inactive | GR (GSH disulfide reduction) activity in treated worms [5]: significant inhibition | TrxR (DTNB reduction) activity in treated worms [5]: significant inhibition

CCOC(=O)c1c(C)oc2c1c(CN1CCN(CCO)CC1)c(O)c1ccccc12 [Compound 6, ethyl 5-hydroxy-4-{[4-(2-hydroxyethyl)piperazin-1-yl]methyl}−2-methylnaphtho[1,2-b]furan-3-carboxylate]
IC50 (SmTGR [1]): 0.06 µM | Fold more potent than 5 (SmTGR IC50) (SmTGR [1]; IC50 of 6 compared with IC50 of 5): 2000 fold | Schistosomula killed (schistosomula; 10 μM, in five days): 100% | Schistosomula killed (schistosomula; 50 μM, in 24 hr): killed all schistosomula | Selectivity for SmTGR over hTrxR (Mammalian TrxR [2]): high selectivity | Solubility behaviour in culture medium [6]: initially precipitated in the culture medium then slowly dissolved over the following hours | Adult worms killed (adult worms; 10 μM, in five days): 9% | Adult worms killed (adult worms; 50 μM, in four days): 100% | IC50 (Mammalian TrxR [4]; read-out: Mammalian TrxR IC50): 1.12 µM | GR (GSH disulfide reduction) activity in treated worms [5]: significant inhibition | TrxR (DTNB reduction) activity in treated worms [5]: significant inhibition

From publication PMC6905387 (ACS chemical biology, 2018)
